Broadly, the viability is a read-out of living cells in per cent, often relative to untreated cells. As usually defined, the inhibition is the relative decrease from the control value, in per cent.

Active and inactive are the calls of the source. Unless noted, no stated cut-off is given here; in the data, active means inhibition above about 30%; inactive means the rest.

A short description of assay [1]: reducers of endogenous Her2 protein level, primary screen, SKBR3 breast tumor cells, AlphaScreen, ATP viability (AID 461;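 active means Her2 level under about 52% in both replicate screens, with viability over 70% of control, limit read from the data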;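 on Her2 level: lower value means less Her2 protein in the cells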;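 on viability: percent of carrier control wells set as 100% viability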). The note with it: 18-24 h, measured here: SKBR3 viability, ATP luminescence, at 10 µM. Background: In Alpha technology, singlet oxygen from a donor bead excites a nearby acceptor bead.
In assay [2] the target is Receptor tyrosine-protein kinase erbB-2 (Homo sapiens) (UniProt P04626). The assay is described as above. The note with it: 18-24 h, at 10 µM, stronger effect = lower value.
Chain of Receptor tyrosine-protein kinase erbB-2 (Homo sapiens) (P04626 whole entry, looked up): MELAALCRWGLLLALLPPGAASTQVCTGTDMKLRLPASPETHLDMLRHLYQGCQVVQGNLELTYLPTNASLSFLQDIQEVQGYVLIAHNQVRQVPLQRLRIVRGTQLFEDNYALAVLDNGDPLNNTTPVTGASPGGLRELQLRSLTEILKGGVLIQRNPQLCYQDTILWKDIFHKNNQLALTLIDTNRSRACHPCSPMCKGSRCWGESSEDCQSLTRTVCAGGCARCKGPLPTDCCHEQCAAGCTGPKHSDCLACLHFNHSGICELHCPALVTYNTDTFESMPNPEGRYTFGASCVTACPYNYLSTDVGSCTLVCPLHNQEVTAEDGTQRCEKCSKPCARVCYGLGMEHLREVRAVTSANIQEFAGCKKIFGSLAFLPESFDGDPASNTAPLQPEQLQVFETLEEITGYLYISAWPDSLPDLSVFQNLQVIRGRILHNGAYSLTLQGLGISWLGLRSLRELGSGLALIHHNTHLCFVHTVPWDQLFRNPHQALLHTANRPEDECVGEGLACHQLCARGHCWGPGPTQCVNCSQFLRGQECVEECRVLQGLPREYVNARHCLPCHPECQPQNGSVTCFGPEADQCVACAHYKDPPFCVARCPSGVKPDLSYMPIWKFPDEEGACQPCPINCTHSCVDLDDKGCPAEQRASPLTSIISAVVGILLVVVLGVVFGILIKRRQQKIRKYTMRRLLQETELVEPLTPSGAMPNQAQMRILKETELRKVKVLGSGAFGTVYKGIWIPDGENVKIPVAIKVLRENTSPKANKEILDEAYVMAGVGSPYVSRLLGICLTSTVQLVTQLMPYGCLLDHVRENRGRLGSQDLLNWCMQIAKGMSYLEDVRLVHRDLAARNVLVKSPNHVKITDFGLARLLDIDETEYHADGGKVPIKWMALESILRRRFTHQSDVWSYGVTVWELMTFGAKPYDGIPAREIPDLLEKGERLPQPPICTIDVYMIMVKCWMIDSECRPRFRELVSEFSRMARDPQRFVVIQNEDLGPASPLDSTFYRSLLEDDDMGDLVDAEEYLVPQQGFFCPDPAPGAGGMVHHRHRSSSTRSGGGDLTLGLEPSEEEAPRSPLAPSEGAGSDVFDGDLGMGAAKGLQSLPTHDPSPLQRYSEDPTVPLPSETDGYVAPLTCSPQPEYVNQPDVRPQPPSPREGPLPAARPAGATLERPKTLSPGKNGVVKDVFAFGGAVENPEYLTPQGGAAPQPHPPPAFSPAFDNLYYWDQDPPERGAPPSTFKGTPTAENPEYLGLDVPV
A short description of assay [3]: SK-BR-3 cell growth inhibitors, pilot screen, 24 h, human (AID 572;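 active means viability at or below 10% of carrier control in both of two separate runs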;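 further: compound exposure lasted between 18 and 24 h rather than exactly 24 h; 100% = carrier-treated control wells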). The following applies: SK-BR-3 viability, CellTiter-Glo luminescence, at 10 µM, stronger effect = lower value. For orientation: ATP-based viability assays read luminescence as a measure of living cells.
Assay [4] can be described thus: HUVEC growth inhibition – cell-based, human, primary screen (AID 575;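 active means viability at or below 30% in both replicate assays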;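 further: 100% = median of untreated cell wells with 0.1% DMSO on each plate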). The following applies: HUVEC proliferation, CellTiter-Glo luminescence, 72 h; at 10 µM; stronger effect = lower value. In a few lines:
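System: primary human umbilical vein endothelial cells; Quantity: 1250 endothelial cells in each well; Buffer or medium: supplemented EBM, 2% fetal bovine serum; Doses: one dose, 10 µM final, 0.1% DMSO; Incubation: 72 h compound incubation; Technique: ATP-based CellTiter-Glo luminescent read; Evaluation: percent of median DMSO-control luminescence; Controls: vehicle and MePR control wells.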

Assay [5] is described as follows: growth inhibitors of H69AR lung tumor, primary screen, human, duplicate replicates (AID 580;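 active means viability at or under a set limit in both replicates, limit being median viability minus 3 SD, cut at about 48% in these data, passing the limit was not always enough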;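 further: 100% = mean luminescence of untreated wells and 0% = no signal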). The note with it: H69AR lung tumor cells viability, ATP luminescence, 72 h; at 10 µM; stronger effect = lower value.
A short description of assay [6]: reversal of MRP1-mediated doxorubicin resistance, pilot screen, H69AR cells, doxorubicin co-treatment (AID 601;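 active means viability loss from added drug above about 55%, and viability with drug at most 40%, in both replicates, limit read from the data, passing the limit was not always enough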). The following applies: CellTiter-Glo, 72 h, at 10 µM; for differential viability (reversal): stronger effect = higher value.
Assay [7] is described as follows: 384-well plate pilot, post-Golgi transport modulator project, inhibition of yeast transport mutant growth (AID 636; in the data active means inhibition above about 31%). The following applies: absorbance 615 nm, about 18 h, stronger effect = higher value.
Assay [8] in a line: growth suppression of yeast trafficking mutant, preliminary HTS, modulators of trafficking downstream of Golgi apparatus project, 1536-format plate, OD 615 nm (AID 637). The note with it: yeast transport mutant growth, absorbance 615 nm, 18 h; stronger effect = higher value.
The mark [9] stands for this setting: H69AR cells + 2 uM doxorubicin, measured here: viability with 2 uM doxorubicin, stronger effect = lower value.
The mark [10] stands for this setting: H69AR cells, compound alone cytotoxicity.

As to `CCOC(=O)c1[nH]c2ccc(OC)cc2c1NC(=O)CCN1CCC(C)CC1`, the viability is 101% in assay [1]; 101% (inactive) in assay [3]; 94.1% (inactive) in assay [4]; 96.8% (inactive) in assay [5]; 97.2% in assay [6] (setting [9]); 96.8% in assay [6] (setting [10]). The Her2 level in assay [2] was 94.5% (inactive). Further, in assay [6] (H69AR cells + 2 uM doxorubicin), the differential viability (reversal) is -0.37% (inactive). Also, the inhibition in assay [7] is -3.12% (inactive); in assay [8] it was -8.73% (inactive).
In the case of `CC(C)OC(=O)CSc1nnc(-c2ccco2)n1N`, the viability in assay [1] is 99.5%; in assay [3], 99.5% (inactive); in assay [4] it was 90.4% (inactive); in assay [5], 107% (inactive); in assay [6] (setting [9]) it was 93.2%; in assay [6] (setting [10]), 107%. For the same compound, the Her2 level in assay [2] is 112% (inactive). For the same compound, the differential viability (reversal) in assay [6] (H69AR cells + 2 uM doxorubicin) is 14% (inactive). In addition, the inhibition in assay [7] is -5% (inactive); in assay [8] it was -5.33% (inactive).
With `CCNc1nc(N2CCCCC2)nc(-n2nnc(C(=O)OCC)c2C)n1`, the viability was 162% in assay [1]; 162% (inactive) in assay [3]; 116% (inactive) in assay [4]; 95.7% (inactive) in assay [5]; 94.3% in assay [6] (setting [9]); 95.7% in assay [6] (setting [10]). For the same compound, in assay [2], the Her2 level was 94% (inactive). Moreover, the differential viability (reversal) in assay [6] (H69AR cells + 2 uM doxorubicin) was 1.31% (inactive). The inhibition is -6.45% (inactive) in assay [7] and 4.75% (inactive) in assay [8].
As for `Cn1c(=O)cc(OCC(=O)NCCCN2CCN(c3cccc(Cl)c3)CC2)c2ccccc21`, the viability in assay [1] is 85.5%; in assay [3], 85.5% (inactive); in assay [4], 48.7% (inactive); in assay [5], 63.7% (inactive); in assay [6] (setting [9]) it was 65.1%; in assay [6] (setting [10]), 63.7%. Moreover, the Her2 level in assay [2] is 74.5% (inactive). For the same compound, the differential viability (reversal) in assay [6] (H69AR cells + 2 uM doxorubicin) was -1.39% (inactive). Besides, the inhibition was -6.53% (inactive) in assay [7] and -2.62% (inactive) in assay [8].
For `Cc1ccc(NC(=O)CSc2nnc(-c3ccncc3)n2C)cc1C`, the viability was 90% in assay [1]; 90% (inactive) in assay [3]; 110% (inactive) in assay [4]; 92.2% (inactive) in assay [5]; 88.8% in assay [6] (setting [9]); 92.2% in assay [6] (setting [10]). Further, the Her2 level in assay [2] is 117% (inactive). Also, the differential viability (reversal) in assay [6] (H69AR cells + 2 uM doxorubicin) was 3.42% (inactive). Moreover, the inhibition was 1.08% (inactive) in assay [7] and 25.9% (inactive) in assay [8].
With `CCc1nc2scc(-c3ccccc3)c2c(=O)n1N`, the viability in assay [1] is 136%; in assay [3], 136% (inactive); in assay [4], 84% (inactive); in assay [5], 88.4% (inactive); in assay [6] (setting [9]), 96.5%; in assay [6] (setting [10]), 88.4%. The Her2 level in assay [2] is 119% (inactive). Besides, the differential viability (reversal) in assay [6] (H69AR cells + 2 uM doxorubicin) was -8.11% (inactive). The inhibition in assay [7] was -1.33% (inactive); in assay [8], -3.97% (inactive).
For `COc1cccc(N2CCN(Cc3nc(N)nc(Nc4ccccc4OC)n3)CC2)c1`, the viability in assay [1] is 124%; in assay [3], 124% (inactive); in assay [4], 107% (inactive); in assay [5] it was 77.4% (inactive); in assay [6] (setting [9]), 84.4%; in assay [6] (setting [10]), 77.4%. Moreover, the Her2 level in assay [2] was 92% (inactive). The differential viability (reversal) in assay [6] (H69AR cells + 2 uM doxorubicin) is -7.01% (inactive). Also, the inhibition in assay [7] was -3.95% (inactive); in assay [8] it was 1.13% (inactive).
For `COc1cccc2cc(C(=O)N3CCN(C45CC6CC(CC(C6)C4)C5)CC3)c(=O)oc12`, the viability in assay [1] was 93.5%; in assay [3] it was 93.5% (inactive); in assay [4], 81.8% (inactive); in assay [5] it was 107% (inactive); in assay [6] (setting [9]) it was 94.7%; in assay [6] (setting [10]), 107%. For the same compound, in assay [2], the Her2 level is 92% (inactive). Further, in assay [6] (H69AR cells + 2 uM doxorubicin), the differential viability (reversal) was 12.5% (inactive). Besides, the inhibition in assay [7] was -3.16% (inactive); in assay [8] it was -9.52% (inactive).
Take `CCOC(=O)c1c(NC(=O)c2nn(CC)cc2Br)c(C#N)cn1-c1ccccc1`: the viability was 78% in assay [1]; 78% (inactive) in assay [3]; 62.5% (inactive) in assay [4]; 74.8% (inactive) in assay [5]; 72.2% in assay [6] (setting [9]); 74.8% in assay [6] (setting [10]). Also, the Her2 level in assay [2] is 90% (inactive). Besides, the differential viability (reversal) in assay [6] (H69AR cells + 2 uM doxorubicin) is 2.55% (inactive). Also, the values for the inhibition in assay [7] and in assay [8] were -4.61% (inactive) and -6.17% (inactive), respectively.
For `O=C(NCc1ccccc1)C1CCN(S(=O)(=O)N2CCCCCC2)CC1`, the viability is 85% in assay [1]; 85% (inactive) in assay [3]; 109% (inactive) in assay [4]; 96.7% (inactive) in assay [5]; 93.1% in assay [6] (setting [9]); 96.7% in assay [6] (setting [10]). Further, the Her2 level in assay [2] was 106% (inactive). Also, in assay [6] (H69AR cells + 2 uM doxorubicin), the differential viability (reversal) was 3.6% (inactive). Moreover, the inhibition is 6.49% (inactive) in assay [7] and -6.23% (inactive) in assay [8].
For the compound `O=C(OCc1nnc(-c2ccc(Cl)cc2)o1)c1ccc(=O)n(Cc2ccccc2)n1`, the viability in assay [1] is 84.5%; in assay [3], 84.5% (inactive); in assay [4], 102% (inactive); in assay [5], 95.1% (inactive); in assay [6] (setting [9]), 82.1%; in assay [6] (setting [10]) it was 95.1%. For the same compound, the Her2 level in assay [2] is 84.5% (inactive). Besides, the differential viability (reversal) in assay [6] (H69AR cells + 2 uM doxorubicin) was 13.1% (inactive). Also, the inhibition in assay [7] is -4.81% (inactive); in assay [8], -9% (inactive).
Regarding `COc1cccc(NC(=O)CSc2nnc(-c3cccs3)n2C)c1`, the viability in assay [1] is 98%; in assay [3] it was 98% (inactive); in assay [4], 116% (inactive); in assay [5], 97.5% (inactive); in assay [6] (setting [9]), 85.3%; in assay [6] (setting [10]), 97.5%. Besides, in assay [2], the Her2 level was 78.5% (inactive). Further, the differential viability (reversal) in assay [6] (H69AR cells + 2 uM doxorubicin) was 12.2% (inactive). The results for the inhibition in assay [7] and in assay [8] were -6.08% (inactive) and -1.67% (inactive), respectively.
Turning to `CC1CN(C(=O)c2scc3c2OCCO3)CC(C)O1` (stereo not given), the viability was 102% in assay [1]; 102% (inactive) in assay [3]; 101% (inactive) in assay [4]; 104% (inactive) in assay [5]; 91.9% in assay [6] (setting [9]); 104% in assay [6] (setting [10]). Besides, the Her2 level in assay [2] was 76% (inactive). Also, the differential viability (reversal) in assay [6] (H69AR cells + 2 uM doxorubicin) was 12.1% (inactive). Moreover, the inhibition in assay [7] is -7.3% (inactive); in assay [8], 5.24% (inactive).
On to `CCC(=O)Nc1ccc(NC(=O)c2cccc(OC)c2)nc1`, for which the viability is 94% in assay [1]; 94% (inactive) in assay [3]; 101% (inactive) in assay [4]; 97.8% (inactive) in assay [5]; 90.2% in assay [6] (setting [9]); 97.8% in assay [6] (setting [10]). Further, the Her2 level in assay [2] was 92.5% (inactive). In addition, the differential viability (reversal) in assay [6] (H69AR cells + 2 uM doxorubicin) was 7.67% (inactive). In addition, the inhibition in assay [7] was 0.14% (inactive); in assay [8] it was -6.56% (inactive).

For the origin of these results see PubChem BioAssay.
